From the EternaBench riboswitch data

Test system: MS2 coat protein
Experiment: apparent Kd, MS2 coat protein; higher = weaker binding; RNA-MaP array; FMN 200 µM where present
Outline: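 The apparent Kd is the median of filtered binding-curve fits, one per cluster, to green signal normalised to red-channel RNA signal and control-cluster median Fmax. The clusters were on Illumina sequencing chips, and stalled E. coli RNA polymerase had transcribed the designs on them. Titration used SNAP-549-labelled MS2 coat protein from 0.7 or 1.5 nM, doubling to 3 µM, without and then with constant ligand, in 100 mM Tris-HCl pH 7.5, 80 mM KCl, 4 mM MgCl2, BSA, DTT, yeast tRNA and Tween-20.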

[1] = designed as: OFF switch for flavin mononucleotide, no ligand
[2] = ligand present: flavin mononucleotide, designed as: OFF switch for flavin mononucleotide
[3] = ligand present: flavin mononucleotide, designed as: ON switch for flavin mononucleotide
[4] = designed as: ON switch for flavin mononucleotide, no ligand

Row | Sequence | apparent Kd [1] | apparent Kd [2] | apparent Kd [3] | apparent Kd [4]
1 | UUAUUAGCAGGAUAUAUCCACGACCACAUGAGGAUCACCCAUGUGGCCGCUUGAGGUUGUAUAGAAGGGCUUUAUU | 15.3 nM | 14.6 nM |  | 
2 | ACCGCUCGAGGAUAUACAUGAGGAUCACCCAUGUAACCCAGAAGCAAGGCCUCAGGAUGUAGAAGGCGACGCAA | 14 nM | 14.2 nM |  | 
3 | GUCACCUCGUGAGGAUAUACAACACUGCUUCGGCAGUGUAUUAAGAUCACAUGAGGAUCACCCAUGUAGAAGGCACGAGCUGAU | 17.2 nM | 221 nM |  | 
4 | AAAGGACGAGGAUAUACAUGAGGAUCACCCAUGUGUAAAACGUAAUAAAAUAACUUAUGUAGAAGGCGUCCAAA | 30.6 nM | 216 nM |  | 
5 | GGUUCGGGAGGAUAUGUGUUUUUGGACAUGAGGAUCACCCAUGUUUUCAUGUUUUUUCCCACAGAAGGUUUGGGCC | 18.6 nM | 22.9 nM |  | 
6 | GGUGUCGCAUGAGGAUAUGGUCAGCUUUGCUGACCAGAAGGCAUGUCAAUAGACAUGAGGAUCACCCAUGUAGUAAAGACACCA |  |  | 37.1 nM | 
7 | UUAGCAACAUGAGGAUCACCCAUGUAGGAUAUCGCUAUUGUAAUCAUGAAACAUGAUUACAAUAGCGAGAAGGACAUAUGCUAA | 6.42 nM | 9.48 nM |  | 
8 | GGGUACAUCGGAGGAUAUCAUGUAAAUACAUGAGGAUCACCCAUGUCGAUGGAGACAUCGGAGAUCGAGAAGGCCGAUGUACCG |  |  | 294 nM | 168 nM
9 | AUACCACGAGGAUAUCGUCUAUAUUACAUGAGGAUCACCCAUGUUAUAUUUGUAAUGUUUCGAGAAGGCGUGUUUU | 15.3 nM | 13.3 nM |  | 
10 | CAGGUAGACUGAGGAUAUACAAUAAAGACCUAGUCUAUCUAGGUCUCCACAUGAGGAUCACCCAUGUAGAAGGCAGUCUGCCUG | 18.1 nM | 44.2 nM |  | 
11 | CGUAGGAUGCAGAAGGCAUGAACAUGAGGAUCACCCAUGUCAAAAGACAUGAGGAUAUGCAUCCUACGAAAAGUGCGAAAGCAC |  |  | 5.6 nM | 17.5 nM
12 | AGUAUUGUAGGGUAUCCAACAUGAGGAUCACCCAUGUACCAGAGAAGGACCCAGGCAUUGCUUGGGUAGGAUAUCUGCGCAUCA | 18.4 nM | 193 nM |  | 
13 | AGGAGUACAGGAUAUACAUGAGGAUCACCCAUGUGAGAAUUAAGUGGCGUACCACAAAGUAGAAGGGUACUCCA | 50.5 nM | 198 nM |  | 
14 | UGGACUGGGCAGAAGGGACAUGAGGAUCACCCAUGUCUUGGGCUACUUCAGUCAGGAUAUGCCCAUUGAAUAUCCGAGCAUCAA | 13.7 nM | 77.4 nM |  | 
15 | AAGGUACGAGGAUAUGCAUAGAUACAGACACAUGUUCAAGUACAUGAGGAUCACCCAUGUAGAAGGCGUAUAUA | 43.5 nM | 61.8 nM |  | 
16 | GCAUGGUAUGAGAAGGCAUAUUUAAUCUAACAACAUGUUUACAUGAGGAUCACCCAUGUUACCAAUGAGGAUAUCAUACCGUGC | 7.31 nM | 7.28 nM |  | 
17 | ACGUCGAGCCAGAAGGCAACAUGAGGAUCACCCAUGUAGUCCGGCUCGUGUUGAGGAUAUGGCACCCGCGCGGAAGGCGCAGGU | 5.12 nM | 6.62 nM |  | 
18 | CGCUAAGAUGGGUUUAAUGGAGCAUAGGAUAUGCUUGUACAUGAGGAUCACCCAUGUUAUAUUGUGCAGAAGGGUGCAUUUGCG |  |  | 158 nM | 457 nM
19 | CCGACGUCAGGAUAUCUGAUGUCUAACUUCGGUUAGACAUCAGAGAAGGGACAUGAGGAUCACCCAUGUCGGAG | 29 nM | 52.8 nM |  | 
20 | CUGACAGCGCAGAAGGGAGAUCCUACAUGAGGAUCACCCAUGUGGGCUCUCAGGAUAUGCACGUGUAUACCGAAAGUGGUAUUG |  |  | 5.99 nM | 13.4 nM
21 | GUAGCUAGUACAGGAUAUUAGUGCGUGUAGUAUUGAGAAGGGUACAUGAGGAUCACCCAUGUGAUCAAUCACUGUUAAGGUUGC | 221 nM | 177 nM |  | 
